Measured values from ChEMBL document CHEMBL3286282, “Synthesis and antiproliferative activity of novobiocin analogues as potential hsp90 inhibitors” (Eur J Med Chem, 2014).
The source made the active and inactive calls. The rule behind the calls is not given here.

Legend:
[1] = Retardation factor of the compound using c-hexane/AcOEt at ratio of 6:4 as solvent system; type: physicochemical
[2] = test system: MCF7; experiment: Antiproliferative activity against ER-positive human MCF7 cells assessed as cell viability at 0.1 mM after 72 hrs by MTT assay; type: functional; details: MCF7, 72 h, read-out: Activity
Outline: (§1)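 MCF-7 (ER-positive) cells in DMEM with 2 mM L-glutamine, penicillin/streptomycin and 10% charcoal-treated FCS, seeded at 2500-5000 cells/well. Drugs added 24 h later in serial dilutions from 10 mM DMSO stocks, then exposed 72 h. MTT (500 µg/mL) for 3 h at 37 °C, formazan dissolved in DMSO, A570 read minus A650. Sextuplicates, three experiments.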

[3] = Retardation factor of the compound using CH2Cl2/AcOEt at ratio of 9:1 as solvent system; type: physicochemical
[4] = test system: MCF7; experiment: Growth inhibition of ER-positive human MCF7 cells after 72 hrs by MTT assay; type: functional; details: MCF7, 72 h; outline: as §1
[5] = test system: MCF7; experiment: Growth inhibition of Faslodex-resistant human MCF7 cells after 72 hrs by MTT assay; type: functional; details: MCF7, 72 h
Outline: (§2)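 ER-negative MDA-MB-231 cells and tamoxifen- or Faslodex-resistant MCF-7 cells, grown in DMEM with 10% charcoal-treated FCS and seeded at 2500-5000 cells/well. Drug serial dilutions added after 24 h from 10 mM DMSO stocks. After 72 h, MTT at 500 µg/mL for 3 h at 37 °C, then A570 read minus A650.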

[6] = test system: RPMI-8226; experiment: Growth inhibition of human RPMI8226 cells after 72 hrs by MTS assay; type: functional; details: RPMI-8226, 72 h
Outline: (§3)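 Myeloma RPMI 8226 and LP-1 cells and prostate PC-3 cells, grown in RPMI 1640 with 2 mM L-glutamine and 10% heat-inactivated FBS, seeded at 2500-5000 cells/well. Drug dilutions added after 24 h. After 72 h, MTS reagent added and A492 read 2 or 3 h later. Run in triplicate, with each experiment done at least twice. GI50 taken relative to vehicle-treated cells.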

[7] = test system: LP-1; experiment: Growth inhibition of human LP-1 cells after 72 hrs by MTS assay; type: functional; details: LP-1, 72 h; outline: as §3
[8] = test system: PC-3; experiment: Growth inhibition of human PC3 cells after 72 hrs by MTS assay; type: functional; details: PC-3, 72 h; outline: as §3
[9] = test system: MCF7; experiment: Cell cycle arrest in human MCF7 cells assessed as accumulation at subG1 phase at 100 uM after 48 hrs by flow cytometry (reference value: 5%); type: functional
Outline: (§4)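 MCF-7 cells at 1.3 x 10^5 cells/mL exposed to 100 µM for 48 or 72 h, with DMSO control. Cells fixed in PBS/ethanol (30/70), then 10^4 cells incubated 30 min in PBS/0.2% Triton X-100/1 mM EDTA with propidium iodide (50 µg/mL) and RNase (0.5 mg/mL). Flow cytometry gave % cells per phase, with sub-G1 counted as apoptotic. Mean of two independent experiments.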

[10] = test system: MCF7; experiment: Cell cycle arrest in human MCF7 cells assessed as accumulation at subG1 phase at 100 uM after 72 hrs by flow cytometry (reference value: 9.5%); type: functional; outline: as §4
[11] = test system: MCF7; experiment: Cell cycle arrest in human MCF7 cells assessed as accumulation at G0/G1 phase at 100 uM after 48 hrs by flow cytometry (reference value: 87%); type: functional; outline: as §4
[12] = test system: MCF7; experiment: Cell cycle arrest in human MCF7 cells assessed as accumulation at G0/G1 phase at 100 uM after 72 hrs by flow cytometry (reference value: 60.5%); type: functional; outline: as §4
[13] = test system: MCF7; experiment: Cell cycle arrest in human MCF7 cells assessed as accumulation at S phase at 100 uM after 48 hrs by flow cytometry (reference value: 6%); type: functional; outline: as §4
[14] = test system: MCF7; experiment: Cell cycle arrest in human MCF7 cells assessed as accumulation at S phase at 100 uM after 72 hrs by flow cytometry (reference value: 20.5%); type: functional; outline: as §4
[15] = test system: MCF7; experiment: Cell cycle arrest in human MCF7 cells assessed as accumulation at G2/M phase at 100 uM after 48 hrs by flow cytometry (reference value: 7%); type: functional; outline: as §4
[16] = test system: MCF7; experiment: Cell cycle arrest in human MCF7 cells assessed as accumulation at G2/M phase at 100 uM after 72 hrs by flow cytometry (reference value: 19%); type: functional; outline: as §4
[17] = molecular target: Heat shock protein HSP 90-beta (Homo sapiens) (UniProt P08238); experiment: Inhibition of HSP90 in human MCF7 cells assessed as ER-alpha degradation at 100 uM after 24 hrs by western blot analysis; type: cell-based
Outline: (§5)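 MCF-7 cells grown to 50% confluence, exposed to 100 µM for 24 h with or without MG132 (5 µM). Lysed in Tris-HCl pH 7.5/NaCl/EGTA/Triton X-100 buffer with phosphatase and protease inhibitors. 20 µg protein run on SDS-PAGE. ERα probed with D12 monoclonal antibody (1 µg/mL, overnight 4 °C), detected by biotin/avidin-peroxidase. Nonspecific band used as loading control; DMSO as vehicle.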

[18] = molecular target: Heat shock protein HSP 90-beta (Homo sapiens) (UniProt P08238); experiment: Inhibition of HSP90 in human MCF7 cells assessed as ER-alpha degradation at 100 uM after 24 hrs by western blot analysis in presence of proteasome inhibitor MG132; type: cell-based; outline: as §5
[19] = molecular target: Heat shock protein HSP 90-beta (Homo sapiens) (UniProt P08238); experiment: Inhibition of HSP90 in human MCF7 cells assessed as induction of Her2 degradation at 100 uM after 24 hrs by western blot analysis; type: cell-based
[20] = molecular target: Heat shock protein HSP 90-beta (Homo sapiens) (UniProt P08238); experiment: Inhibition of HSP90 in human MCF7 cells assessed as induction of Raf degradation at 100 uM after 24 hrs by western blot analysis; type: cell-based
[21] = molecular target: Heat shock protein HSP 90-beta (Homo sapiens) (UniProt P08238); experiment: Inhibition of HSP90 in human MCF7 cells assessed as induction of Cdk4 degradation at 100 uM after 24 hrs by western blot analysis; type: cell-based
[22] = Retardation factor of the compound using Et2O/c-hexane at ratio of 8:2 as solvent system; type: physicochemical
[23] = test system: MCF7; experiment: Ratio of novobiocin GI50 to compound GI50 for human MCF7 cells; type: functional
[24] = test system: MDA-MB-231; experiment: Growth inhibition of ER-negative human MDA-MB-231 cells after 72 hrs by MTT assay; type: functional; details: MDA-MB-231, 72 h; outline: as §2
[25] = test system: MCF7; experiment: Growth inhibition of tamoxifen-resistant human MCF7 cells after 72 hrs by MTT assay; type: functional; details: MCF7, 72 h; outline: as §2
[26] = Retardation factor of the compound using CH2Cl2 as solvent system; type: physicochemical
[27] = Retardation factor of the compound using Et2O as solvent system; type: physicochemical
[28] = Retardation factor of the compound using CH2Cl2/c-hexane at ratio of 9:1 as solvent system; type: physicochemical
[29] = Retardation factor of the compound using CH2Cl2/MeOH at ratio of 9:1 as solvent system; type: physicochemical
[30] = Retardation factor of the compound using c-hexane/AcOEt at ratio of 8:2 as solvent system; type: physicochemical
[31] = Retardation factor of the compound using CH2Cl2/AcOEt at ratio of 95:5 as solvent system; type: physicochemical
[32] = test system: MCF7; experiment: Antiproliferative activity against human MCF7 cells assessed as inhibition of cell proliferation; type: functional, cell-based
[33] = test system: MDA-MB-231; experiment: Antiproliferative activity against human MDA-MB-231 cells assessed as inhibition of cell proliferation; type: functional, cell-based
[34] = test system: Caco-2; experiment: Antiproliferative activity against human Caco2 cells assessed as inhibition of cell proliferation; type: functional, cell-based
[35] = test system: IGROV-1; experiment: Antiproliferative activity against human IGROV1 cells assessed as inhibition of cell proliferation; type: functional, cell-based
[36] = test system: Ishikawa; experiment: Antiproliferative activity against human Ishikawa cells assessed as inhibition of cell proliferation; type: functional, cell-based
[37] = Retardation factor of the compound using CH2Cl2/MeOH at ratio of 95:5 as solvent system; type: physicochemical

Sequence of Heat shock protein HSP 90-beta (Homo sapiens) (P08238 whole entry): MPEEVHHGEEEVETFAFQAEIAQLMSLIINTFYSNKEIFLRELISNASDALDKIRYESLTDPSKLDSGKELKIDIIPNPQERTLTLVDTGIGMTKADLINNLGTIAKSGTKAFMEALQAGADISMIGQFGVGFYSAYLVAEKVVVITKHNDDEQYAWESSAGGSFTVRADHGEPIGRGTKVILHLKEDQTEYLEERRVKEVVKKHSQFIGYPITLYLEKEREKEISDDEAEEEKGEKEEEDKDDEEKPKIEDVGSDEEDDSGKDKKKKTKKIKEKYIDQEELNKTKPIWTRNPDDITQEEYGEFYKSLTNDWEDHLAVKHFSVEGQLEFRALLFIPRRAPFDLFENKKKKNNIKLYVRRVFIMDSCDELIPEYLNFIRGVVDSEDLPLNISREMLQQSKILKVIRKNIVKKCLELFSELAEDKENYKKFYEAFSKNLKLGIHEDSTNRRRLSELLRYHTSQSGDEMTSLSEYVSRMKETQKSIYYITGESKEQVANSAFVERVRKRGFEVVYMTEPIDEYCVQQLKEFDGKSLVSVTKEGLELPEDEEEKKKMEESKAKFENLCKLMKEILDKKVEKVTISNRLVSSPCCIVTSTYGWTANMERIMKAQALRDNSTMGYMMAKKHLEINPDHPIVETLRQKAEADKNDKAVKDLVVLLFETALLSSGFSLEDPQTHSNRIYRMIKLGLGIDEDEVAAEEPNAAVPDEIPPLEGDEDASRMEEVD

Cc1c(O)ccc2c(OS(C)(=O)=O)c(NC(=O)c3ccc4c(c3)CCC(C)(C)O4)c(=O)oc12
Rf [1]: 0.14
viability at 100 µM [2]: 61%

Cc1c(O)ccc2c(OS(=O)(=O)c3cccs3)c(NC(=O)c3ccc4c(c3)CCC(C)(C)O4)c(=O)oc12
Rf [3]: 0.23
viability at 100 µM [2]: 62%

Cc1ccc(S(=O)(=O)Oc2c(NC(=O)c3ccc4c(c3)CCC(C)(C)O4)c(=O)oc3c(C)c(O)c(Br)cc23)cc1
Rf [1]: 0.39
viability at 100 µM [2]: 65%

CO[C@@H]1[C@@H](OC(N)=O)[C@@H](O)[C@H](Oc2ccc3c(O)c(NC(=O)c4ccc(O)c(CC=C(C)C)c4)c(=O)oc3c2C)OC1(C)C [NOVOBIOCIN]
GI50 [4]: 260 µM

CC(=O)OC[C@H]1O[C@@H](Oc2ccc3c(OS(=O)(=O)c4ccc(C)cc4)c(NC(=O)c4ccc5c(c4)CCC(C)(C)O5)c(=O)oc3c2C)[C@H](OC(C)=O)[C@@H](OC(C)=O)[C@@H]1OC(C)=O
GI50 [5]: 25 µM
GI50 [6]: 2.5 µM
GI50 [7]: 5 µM
GI50 [8]: 25 µM
Activity [9]: 13%
Activity [10]: 27%
Activity [11]: 40%
Activity [12]: 30%
Activity [13]: 5.5%
Activity [14]: 9.5%
Activity [15]: 55%
Activity [16]: 60%
ER-alpha degradation (active/inactive) [17]: Active
inhibition [18]: inactive
inhibition [19]: inactive
inhibition [20]: inactive
inhibition [21]: inactive
Rf [22]: 0.14
Ratio [23]: 40
viability at 100 µM [2]: 10%
GI50 [4]: 6 µM
GI50 [24]: 10 µM
GI50 [25]: 30 µM

COc1ccc(C#Cc2cc3c(OS(=O)(=O)c4ccc(C)cc4)c(NC(=O)c4ccc5c(c4)CCC(C)(C)O5)c(=O)oc3c(C)c2OC)cc1
Rf [26]: 0.2
viability at 100 µM [2]: 89%

Cc1c(O)ccc2c(OS(=O)(=O)c3ccc4ccccc4c3)c(NC(=O)c3ccc4c(c3)CCC(C)(C)O4)c(=O)oc12
ER-alpha degradation (active/inactive) [17]: Active
Rf [27]: 0.3
viability at 100 µM [2]: 33%
GI50 [4]: 67 µM

COc1c(C#Cc2ccccc2)cc2c(OS(=O)(=O)c3ccc(C)cc3)c(NC(=O)c3ccc4c(c3)CCC(C)(C)O4)c(=O)oc2c1C
Rf [28]: 0.1
viability at 100 µM [2]: 90%

Cc1ccc(S(=O)(=O)Oc2c(NC(=O)c3ccc4c(c3)CCC(C)(C)O4)c(=O)oc3c(C)c(O)ccc23)cc1
ER-alpha degradation (active/inactive) [17]: Active
inhibition [18]: inactive

COc1c(C#CCN(C)C)cc2c(OS(=O)(=O)c3ccc(C)cc3)c(NC(=O)c3ccc4c(c3)CCC(C)(C)O4)c(=O)oc2c1C
Rf [29]: 0.22
viability at 100 µM [2]: 96%

COc1c(Br)cc2c(OC)c(NC(=O)c3ccc4c(c3)CCC(C)(C)O4)c(=O)oc2c1C
Rf [30]: 0.19
Rf [31]: 0.59
viability at 100 µM [2]: 90%

C#Cc1cc2c(OS(=O)(=O)c3ccc(C)cc3)c(NC(=O)c3ccc4c(c3)CCC(C)(C)O4)c(=O)oc2c(C)c1OC
Rf [31]: 0.5
viability at 100 µM [2]: 82%

COc1cc(C#Cc2cc3c(OS(=O)(=O)c4ccc(C)cc4)c(NC(=O)c4ccc5c(c4)CCC(C)(C)O5)c(=O)oc3c(C)c2OC)cc(OC)c1OC
Rf [31]: 0.48
viability at 100 µM [2]: 92%

Cc1c(O)ccc2c(OS(=O)(=O)c3ccc4cccnc4c3)c(NC(=O)c3ccc4c(c3)CCC(C)(C)O4)c(=O)oc12
ER-alpha degradation (active/inactive) [17]: Active
Rf [3]: 0.28
viability at 100 µM [2]: 22%
GI50 [4]: 64 µM

COc1ccc(C(=O)Nc2cc3cc(Br)ccc3n(C)c2=O)cc1
GI50 [6]: 5 µM
GI50 [7]: 6.2 µM
GI50 [8]: 10 µM
Activity [9]: 29.5%
Activity [10]: 47%
Activity [11]: 34.81%
Activity [12]: 40.43%
Activity [13]: 17.14%
Activity [14]: 18.09%
Activity [15]: 48%
Activity [16]: 41.5%
IC50 [32]: 7 µM
IC50 [33]: 2 µM
IC50 [34]: 8 µM
IC50 [35]: 5 µM
IC50 [36]: 2 µM
viability at 100 µM [2]: 10%
GI50 [4]: 7 µM
GI50 [24]: 2 µM

COc1ccc(-c2cc3c(OS(=O)(=O)c4ccc(C)cc4)c(NC(=O)c4ccc5c(c4)CCC(C)(C)O5)c(=O)oc3c(C)c2OC)cc1
Rf [26]: 0.27
viability at 100 µM [2]: 89%

Cc1c(O)ccc2c(NCCN3CCOCC3)c(NC(=O)c3ccc4c(c3)CCC(C)(C)O4)c(=O)oc12
Rf [37]: 0.2
viability at 100 µM [2]: 87%

CC(=O)OC[C@H]1O[C@@H](Oc2ccc3c(N)c(NC(=O)c4ccc5c(c4)CCC(C)(C)O5)c(=O)oc3c2C)[C@H](OC(C)=O)[C@@H](OC(C)=O)[C@@H]1OC(C)=O
Rf [22]: 0.17
viability at 100 µM [2]: 71%
